Test results published in ChEMBL document CHEMBL1140626, “Quantitative structure-activity relationship of peptides binding to the class II major histocompatibility complex molecule Aq associated with autoimmune arthritis” (J Med Chem, 2007).

Experiments:
Type in all cases: cell-based
[1] = Displacement of biotinylated CLIP peptide from H-2Aq expressed in M12Q 14-7 cells at 250 uM
In short: (§1)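 Competition binding on M12Q 14-7 cells transfected with H-2Aq. Test peptide (seven levels, 750 to 1 µM) co-incubated 2.5 h at 37 °C with biotinylated CLIP at 5 µM. After washing, cells were stained with streptavidin-PE and read by flow cytometry. % inhibition was taken from gated mean fluorescence against the no-inhibitor control, after subtracting the no-CLIP background. Duplicates, repeated once; duplicate averages were used.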

[2] = Displacement of biotinylated CLIP peptide from H-2Aq expressed in M12Q 14-7 cells at 83 uM; in short: as §1
[3] = Displacement of biotinylated CLIP peptide from H-2Aq expressed in M12Q 14-7 cells at 28 uM; in short: as §1

| Substance | inhibition [1] [%] | inhibition [2] [%] | inhibition [3] [%] |
| --- | --- | --- | --- |
| Ac-IVSFKAYRK-NH2 | 51 | 61 | 49 |
| Ac-IATFKTYYK-NH2 | 70 | 58 | 38 |
| Ac-IAMFKSVNK-NH2 | 50 | 32 | 19 |
| Ac-ITTFKSSSK-NH2 | 20 | 6 | 6 |
| Ac-IMMFKTDVK-NH2 | 16 | 24 | 10 |
| Ac-IMSFKTRDK-NH2 | 54 | 27 | 15 |
| Ac-IMTFKMYVK-NH2 | 48 | 40 | 13 |
| Ac-ITSFKMRYK-NH2 | 80 | 69 | 50 |
| Ac-ITMFKVVYK-NH2 | 59 | 50 | 35 |
| Ac-IVAFKTVVK-NH2 | 41 | 27 | 22 |
| Ac-IMMFKVRRK-NH2 | 74 | 52 | 36 |
| Ac-ISAFKTNRK-NH2 | 84 | 61 | 42 |
| Ac-IAMFKMRSK-NH2 | 78 | 63 | 40 |
| Ac-ITMFKMDRK-NH2 | 62 | 46 | 26 |
| Ac-IMTFKAVYK-NH2 | 72 | 59 | 47 |
| Ac-IAAFKADSK-NH2 | 53 | 36 | 31 |
| Ac-IMMFKMSDK-NH2 | 30 | 17 | 4 |
| Ac-IAVFKMVRK-NH2 | 70 | 59 | 42 |
| Ac-ISTFKARVK-NH2 | 74 | 58 | 39 |
